Compounds with a hit are over-represented: about 2.3% of the library has one in this group of screens.
TRPC6 activator = mouse TRPC6 channel activation. Q61143. HEK293-TRPC6 membrane potential dye fluorescence; stronger effect = higher value. B-score at 10 µM. hit rate 0.13% among 310,000. AID 2550;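 active means B-score of the integrated fluorescence ratio above library mean plus 3 SD, and starting fluorescence ratio within library mean plus 5 SD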;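 further: higher score means more depolarization so channel activation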
TRPC4 agonist = opens the mouse TRPC4 cation channel; B-score at 10 µM; Q9QUQ5; HEK293 TRPC4beta/mu-opioid, Fluo4 calcium fluorescence; stronger effect = higher value; hit rate 0.49% among 310,000;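 active means B-score above 5 SD of library B-scores, and initial fluorescence ratio not above library mean plus 5 SD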;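 further: positive B-score marks a calcium rise read as TRPC4 activation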
Target sequence (Q9QUQ5 whole entry, looked up): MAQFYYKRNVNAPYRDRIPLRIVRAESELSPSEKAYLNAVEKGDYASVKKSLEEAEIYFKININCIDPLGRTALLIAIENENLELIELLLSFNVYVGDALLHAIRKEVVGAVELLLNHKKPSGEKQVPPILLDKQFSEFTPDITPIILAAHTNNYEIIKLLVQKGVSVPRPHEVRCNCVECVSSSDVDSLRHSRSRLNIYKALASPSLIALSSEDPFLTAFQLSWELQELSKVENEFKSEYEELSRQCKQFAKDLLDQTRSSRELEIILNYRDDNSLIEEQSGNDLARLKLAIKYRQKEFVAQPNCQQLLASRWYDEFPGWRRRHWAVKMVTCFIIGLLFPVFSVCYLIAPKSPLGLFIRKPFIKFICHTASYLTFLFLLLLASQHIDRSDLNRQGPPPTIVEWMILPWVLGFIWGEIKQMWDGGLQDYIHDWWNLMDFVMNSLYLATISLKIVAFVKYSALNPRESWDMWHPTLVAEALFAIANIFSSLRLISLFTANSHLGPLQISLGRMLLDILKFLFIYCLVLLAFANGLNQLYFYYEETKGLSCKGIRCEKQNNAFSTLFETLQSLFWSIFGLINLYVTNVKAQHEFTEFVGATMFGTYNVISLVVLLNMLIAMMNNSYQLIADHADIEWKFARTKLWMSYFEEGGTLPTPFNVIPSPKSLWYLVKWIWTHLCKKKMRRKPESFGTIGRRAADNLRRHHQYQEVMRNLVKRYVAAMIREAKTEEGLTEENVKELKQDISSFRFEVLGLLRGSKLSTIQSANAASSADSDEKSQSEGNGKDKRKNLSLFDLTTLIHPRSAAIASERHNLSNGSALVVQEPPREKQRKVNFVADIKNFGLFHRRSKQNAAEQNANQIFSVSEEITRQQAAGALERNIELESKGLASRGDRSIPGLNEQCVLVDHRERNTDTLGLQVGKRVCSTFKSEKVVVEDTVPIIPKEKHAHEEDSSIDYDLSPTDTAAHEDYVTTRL
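Technique: kinetic Fluo4 calcium fluorescence; Test system: TRPC4beta and mu-opioid receptor HEK293 stable cells; Measure: B-scored integrated calcium fluorescence ratio; Benchmarks: low control buffer alone, high control maximal DAMGO; Schedule: 45 min room-temperature Fluo4 loading, 110 s read.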
TRPC4 inh = blocks the mouse TRPC4 cation channel. Q9QUQ5. HEK293 TRPC4beta/mu-opioid, DAMGO-evoked Fluo4 calcium flux; stronger effect = lower value. B-score at 10 µM. hit rate 0.39% among 300,000;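 active means B-score over 3 SD under the library average, no early fluorescence shift, positive overall ratio signal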
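Test system – stable TRPC4beta/mu-opioid receptor HEK293 cells · Probe or stimulus – DAMGO, a submaximal dose followed by a maximal one · Dosing – one concentration per compound · Signal – Fluo4 calcium fluorescence by kinetic imaging, 5 s 1 Hz baseline · Evaluation – per-well B score of integrated baseline-normalized Fluo4 ratio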
TRPC4 potent = TRPC4 (mouse) allosteric potentiation; hit rate 0.42% among 310,000; B-score at 10 µM; Q9QUQ5; HEK293 TRPC4beta/mu-opioid, DAMGO EC20, Fluo-4 Ca2+ flux; stronger effect = higher value;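 active means B-score of calcium response area above 5 SD of library B-scores, with initial fluorescence ratio within 5 SD of library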;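 further: B-score of integrated fluorescence ratio over time as area under calcium response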
TRPC6 inh = inhibitors of mouse TRPC6 channel; Q61143; HEK293-TRPC6, membrane potential dye, ACh-evoked depolarization; stronger effect = lower value; B-score at 10 µM; hit rate 1.1% among 310,000; AID 2553;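 active means B-score under library mean minus 3 SD, initial fluorescence not abnormally high, positive integrated signal ratio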;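 further: B-score derived from integrated fluorescence ratio over the kinetic read; more negative B-score means stronger inhibition of depolarization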
TRPC4 spec 2 = second selectivity test of TRPC6 inhibitors: effect on mouse TRPC4 | shares compounds with TRPC6 inh | HEK293 TRPC4/MOR, membrane potential dye fluorescence; channel activated by saturating DAMGO dose | inhibition, % at 10 µM | hit rate 42% among 920 | AID 2776;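 active means compounds whose fluorescence signal differed from control wells by over 3 SD, either direction, in both duplicate plates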
TRPC4 spec = selectivity of TRPC6 inhibitors: effect on mouse TRPC4. hit rate 61% among 920. AID 2777. activity change, negative = inhibition, % at 10 µM. shares compounds with TRPC6 inh. HEK293 TRPC4/mu-opioid, membrane potential fluorescence;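 active means rise or fall in signal beyond 3 SD of buffer-only wells in both replicate plates, either sign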;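 further: integrated kinetic ratio of fluorescence range over baseline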
HEK293 MPD ctr 2-1 = second counter-screen for TRPC6 inhibitors: parental HEK293 cells; hit rate 31% among 920; parental HEK293 membrane potential dye fluorescence; maximal acetylcholine challenge after compound addition; shares compounds with TRPC6 inh; AID 2779; signal change vs control, % at 10 µM;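 active means membrane potential signal moving either way by over 3 SD of the maximum-effect control, in both duplicate plates, meaning non-specific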
HEK293 MPD ctr-1 = parental HEK293 nonspecific activity of TRPC6 inhibitors; hit rate 60% among 920; shares compounds with TRPC6 inh; membrane potential signal change, % at 10 µM; parental HEK293 membrane potential dye fluorescence;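 active means membrane potential signal shifting up or down by more than 3 SD of buffer-only wells, on both duplicate plates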
HEK293 MPD ctr-2 = counter-screen for TRPC6 modulators: effect in parental HEK293 cells; shares compounds with TRPC6 inh; membrane potential dye fluorescence; membrane potential signal change, % at 10 µM; hit rate 51% among 2,400;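 active means membrane potential signal moves up or down beyond 5 SD from buffer-only wells, on both duplicate plates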
HEK293 MPD ctr 2-2 = parental HEK293 nonspecific activity of TRPC6 modulators, second screen; hit rate 14% among 2,400; shares compounds with TRPC6 inh; inhibition, % at 10 µM; membrane potential dye fluorescence; after compound, maximal acetylcholine stimulation; AID 488926;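 active means membrane potential signal drops by more than 5 SD from the mean control signal, in both duplicate plates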;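 further: plate controls were acetylcholine ECmax control wells for no effect and buffer only wells for full effect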
TRPC4 ctr mod = mouse TRPC4 off-target activity of TRPC6 modulators; percent change from control (negative = decrease, positive = increase), % at 10 µM; hit rate 69% among 2,400; HEK293 TRPC4/mu-opioid, membrane potential fluorescence; shares compounds with TRPC6 inh;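 active means membrane potential signal moved up or down beyond 5 SD of buffer control wells, in both duplicate plates, actives on both sides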;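 further: plate controls were assay buffer wells for no effect and DAMGO maximal-effect wells for full effect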
TRPC4 ctr inh 2 = second selectivity test of TRPC6 modulators against mouse TRPC4; HEK293 TRPC4/mu-opioid, membrane potential dye fluorescence; stimulated with maximal-effect DAMGO; AID 488928; inhibition, % at 10 µM; hit rate 55% among 2,400; shares compounds with TRPC6 inh;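 active means drop in membrane potential signal beyond 5 SD of the control wells in both duplicate plates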;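 further: TRPC4 counter screen for TRPC6 hits run under conditions tuned for TRPC6 not TRPC4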
TRPC6 block conf = mouse TRPC6 inhibitor confirmation; shares compounds with TRPC6 inh; HEK293-TRPC6, membrane potential dye, ACh-evoked depolarization; inhibition, % at 10 µM; hit rate 43% among 3,300; AID 488960;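 active means fluorescence ratio falls more than 5 SD below the full-stimulation control mean, in both duplicate runs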;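 further: integrated fluorescence ratio of peak minus minimum over baseline after agonist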
TRPC6 act confirm = mouse TRPC6 activator confirmation | shares compounds with TRPC6 inh | AID 488961 | HEK293-TRPC6 membrane potential dye fluorescence, FDSS | hit rate 11% among 2,800 | activation, % at 10 µM;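 active means ratio signal rise beyond 5 SD above unstimulated control wells' mean, seen in both duplicate runs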;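 further: plate controls were buffer EC0 wells for no effect and acetylcholine ECmax response for full effect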
Starred values were filed as active, the others as inactive; i = inactive; . = no result given; ! = not confirmed by another sample.

SMILES	TRPC6 activator	TRPC4 agonist	TRPC4 inh	TRPC4 potent	TRPC6 inh	HEK293 MPD ctr-2	HEK293 MPD ctr 2-2	TRPC4 ctr mod	TRPC4 ctr inh 2	TRPC6 block conf	TRPC6 act confirm	others
O=C(O)C1=C[C@@H](C2CCCCC2)C[C@@H](OCc2ccc(CO)cc2)O1	i	i	i	i	i	.	.	.	.	.	.
COc1cccc(NS(=O)(=O)c2ccc3[nH]cc(C(=O)NC4CC4)c(=O)c3c2)c1	14.3*	i	i	i	-8.87*	i	i	i	i	58.0%*	90.5%*
CC(C)c1c(O)nc(SCCC(=O)O)[nH]c1=O	i	i	i	i	i	.	.	.	.	.	.
Cc1cc(C)cc(NC(=O)C2C3C=CC4(O3)C2C(=O)N(CCN2CCCCC2)C4C(=O)NC2CCCCC2)c1 (stereo not drawn)	i	i	i	i	i	.	.	.	.	.	.
Oc1ccc(C2=NNC(c3ccc(O)cc3)=NN2)cc1	i	i	i	i	i	.	.	.	.	.	.
Nc1ccccc1Nc1cc(-c2ccccc2)nn1-c1cccc(Cl)c1	i	i	i	i	-5.59*	i	i	i	29.5%*	i	i
O=C(COc1ccc2c(-c3ccccc3)cc(=O)oc2c1)Nc1cccnc1	i	i	i	i	i	.	.	.	.	.	.
Cc1ccnc(SCCn2c(N3CCN(Cc4ccccc4)CC3)nc3c2c(=O)[nH]c(=O)n3C)n1	i	i	i	i	-10.2*	-339.5%*	71.0%*	-61.0%*	57.0%*	59.0%*	i
O=C(Nc1ccc(C2=NCCN2)cc1)c1ccc(C(=O)Nc2ccc(C3=NCCN3)cc2)c(Cl)c1	15.8*	i	i	i	i	307.0%*	i	54.0%*	i	i	154.5%*
COC(=O)c1ccccc1NC(=O)COC(=O)C1CCCCC1	i	i	i	i	-5*	141.5%*	i	31.0%*	i	41.0%*	.
COC(=O)c1ccc2nc(C)cc(Nc3ccccc3C)c2c1	i	i	i	i	-5.88*	-149.0%*	i	-25.0%*	43.0%*	58.0%*	i
CCc1cccc(OCC(=O)Nc2ccccc2N2CCCC2)c1	i	i	i	i	-6.1*	i	i	i	33.0%*	i	i
CC(=O)N1c2ccc(S(=O)(=O)N3CCCC(C(=O)Nc4ccc(F)cc4)C3)cc2CC1C (stereo not drawn)	i	i	i	i	-5.11*	i	i	i	i	i	i
CC1=CC2=NC(=O)/C(=C\c3cc(C)n(-c4cccc(Cl)c4)c3C)C(=N)N2O1	i	i	i	i	i	.	.	.	.	.	.
COC(=O)CN1C(=S)N(c2ccc(Cl)cc2)C(=O)C1CC(=O)Nc1ccc(Cl)cc1 (stereo not drawn)	i	i	i	i	-6.59*	-68.5%*	i	-19.5%*	32.0%*	i	i
CCN1C(=O)[C@H]2[C@@H](c3ccc(-c4cccc(Cl)c4)cc3)N[C@@](Cc3ccccc3)(C(=O)OC)[C@H]2C1=O	i	i	i	i	i	.	.	.	.	.	.
CNCCCOc1cccc(Oc2ccccc2)c1	i	i	i	10*	-5.11*	100.0%*	i	12.5%*	35.0%*	52.5%*	i
CS(=O)(=O)N(CC(=O)N1CCc2ccccc2C1)Cc1ccccc1	i	i	i	i	-6.53*	i	i	12.0%*	i	i	.
COc1ccc(-c2csc(N(CCCN(C)C)C(=O)c3ccc(C(C)(C)C)cc3)n2)cc1	i	i	i	i	i	.	.	.	.	.	.
COc1ccc(-c2cc(C(=O)Nc3c(C)n(C)n(-c4ccccc4)c3=O)no2)cc1OC	i	i	i	i	i	.	.	.	.	.	.
CC(C)NC(=S)N1CCN(c2ncccn2)CC1	i	i	i	i	-5.38*	i	i	17.0%*	i	i	i
Cc1ccc2c(c1)CCCN2C(=O)NC1CCCCC1	i	i	i	i	-6.89*	.	.	.	.	i	i	TRPC4 spec 2=i;TRPC4 spec=i;HEK293 MPD ctr 2-1=i;HEK293 MPD ctr-1=i
O=C(CCCSc1nnc(-c2cccs2)n1CC1CCCO1)c1ccccc1 (stereo not drawn)	i	i	i	i	-5.18*	186.5%*	i	33.5%*	i	i	.
Cc1ccc(-c2nc(CS(=O)CC(=O)NCCN3CCCCCC3)c(C)o2)cc1 (stereo not drawn)	i	i	i	i	i	.	.	.	.	.	.
Cc1cc(OC(C)C(=O)NCc2ccncc2)c2c(C)c(C)c(=O)oc2c1 (stereo not drawn)	i	i	i	i	i	.	.	.	.	.	.
CCOC(=O)c1c(NC(=O)CSc2ncn[nH]2)sc(C(C)=O)c1C	i	i	i	i	i	.	.	.	.	.	.
CCN1CCN(C(=O)c2cccc(OC3CCN(S(C)(=O)=O)CC3)c2)[C@@H](C)C1=O	i	i	i	i	i	.	.	.	.	.	.
CC1CCN(Cc2ccc(NC(=O)CC3Oc4ccccc4NC3=O)cc2)CC1 (stereo not drawn)	i	i	i	i	-10.2*	.	.	.	.	80.6%*	i	TRPC4 spec 2=i;TRPC4 spec=i;HEK293 MPD ctr 2-1=-8.0%*;HEK293 MPD ctr-1=i
CC(=O)N1CCC(N(CCN2CCOCC2)C(=S)Nc2cc(C)ccc2C)CC1	i	i	i	i	i	.	.	.	.	.	.

Screening data: PubChem, Johns Hopkins Ion Channel Center
